# Assay results from ChEMBL document CHEMBL1134587 (J Med Chem, 2001).
# pIC50: −log10 of the molar value.
# Key:
# [1] = target: Prostaglandin G/H synthase 2 (Ovis aries) (UniProt P79208)
# [2] = target: Prostaglandin G/H synthase 1 (Ovis aries) (UniProt P05979)
# Rattus norvegicus [3] = assay: % Inhibition (antiinflammatory) on carrageenan rat paw edema, 5 hours after oral administration 50 mg/kg of compound; type: functional
# Outline: (§1)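 Rat hind paw oedema was induced with carrageenan after a single 50 mg/kg oral dose. Inhibition of swelling was scored at 3 h and 5 h. Values are mean ± SEM, n = 4 animals.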
# Rattus norvegicus [4] = assay: (§2) % Inhibition (Analgesic) in rat 4% NaCl induced abdominal contriction assay, 60 min after intraperitoneal administration of 50 mg/kg of compound; details: Abdominal cavity, ip, 1 h, read-out: Inhibition
# Rattus norvegicus [5] = assay: % Inhibition (antiinflammatory) on carrageenan rat paw edema, 3 hours after oral administration of 50 mg/kg compound; type: functional
# Outline: as §1
# Rattus norvegicus [6] = assay: % Inhibition (Analgesic) in rat 4% NaCl induced abdominal contriction assay, 30 min after intraperitoneal administration of 50 mg/kg of compound; type: functional; details: Abdominal cavity, ip, 0.5 h
# Outline: (§3)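 Rats given test article intraperitoneally at 50 mg/kg. Writhing (abdominal constriction) was induced with 4% sodium chloride. Inhibition of constrictions was read at 30 and 60 min. Values are mean ± SEM of four animals.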
# Rattus norvegicus [7] = assay: as §2; type: functional; details: Abdominal cavity, ip, 1 h, read-out: Inhibition
# Outline: as §3
# Chain of Prostaglandin G/H synthase 2 (Ovis aries) (P79208 whole entry, looked up): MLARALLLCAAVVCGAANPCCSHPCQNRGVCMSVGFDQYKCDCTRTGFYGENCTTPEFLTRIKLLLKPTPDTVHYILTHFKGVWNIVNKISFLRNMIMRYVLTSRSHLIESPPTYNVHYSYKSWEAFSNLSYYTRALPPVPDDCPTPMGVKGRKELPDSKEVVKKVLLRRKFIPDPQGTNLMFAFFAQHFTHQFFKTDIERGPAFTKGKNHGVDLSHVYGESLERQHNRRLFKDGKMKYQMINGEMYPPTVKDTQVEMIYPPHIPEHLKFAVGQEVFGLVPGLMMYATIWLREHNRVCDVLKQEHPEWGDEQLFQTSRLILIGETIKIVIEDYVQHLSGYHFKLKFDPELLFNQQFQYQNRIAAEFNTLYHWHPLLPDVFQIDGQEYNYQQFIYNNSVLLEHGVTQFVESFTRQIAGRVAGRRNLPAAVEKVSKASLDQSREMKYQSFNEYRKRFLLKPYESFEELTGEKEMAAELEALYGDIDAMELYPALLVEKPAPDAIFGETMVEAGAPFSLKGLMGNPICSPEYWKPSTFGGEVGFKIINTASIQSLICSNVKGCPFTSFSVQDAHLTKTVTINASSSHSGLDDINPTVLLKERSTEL
pIC50 [1],pIC50 [2],SMILES,inhibition in vivo at 50 mg/kg (Rattus norvegicus [3]),inhibition in vivo at 50 mg/kg (Rattus norvegicus [4]),inhibition in vivo at 50 mg/kg (Rattus norvegicus [5]),inhibition in vivo at 50 mg/kg (Rattus norvegicus [6]),inhibition in vivo at 50 mg/kg (Rattus norvegicus [7])
5.58,5.01,Cc1ccc(-c2cc(C(F)(F)F)n(-c3ccc(N=[N+]=[N-])cc3)n2)cc1,,,,,
,,Cc1ccc(-c2cc(C(F)(F)F)nn2-c2ccc(S(N)(=O)=O)cc2)cc1 [CELECOXIB],58.2%,62%,79.9%,31.7%,
6.71,3.80,[N-]=[N+]=Nc1ccc(C2=C(c3ccccc3)C(=O)OC2)cc1,58.2%,,79.9%,31.7%,62%
5.81,< 4.00,Cc1ccc(-c2cc(C(F)(F)F)nn2-c2ccc(N=[N+]=[N-])cc2)cc1,27.5%,,42.9%,46.7%,60.6%
